The values below come from article PMC3782865 (Journal of medicinal chemistry, 2013).

The IC50 is the concentration at which inhibition is half-maximal.

The structures appear in SMILES notation. “Also recorded” adds a separate entry of the source. Where a name gives a salt, the structure may show the parent alone. Read-outs that look alike come from different tables or passages of the source.

Data set [1] deals with proteasome trypsin-like (Tr-L) sites in NCI-H929 and RPMI-8226 multiple myeloma cells. It counts as cell-based. The following applies: for IC50: ProteasomeGlo.
Data set [2] addresses T1, proteasome caspase-like (Casp-L) sites in NCI-H929 and RPMI-8226 multiple myeloma cells (Homo sapiens, UniProt P28072).
T1 sequence (P28072 1-239): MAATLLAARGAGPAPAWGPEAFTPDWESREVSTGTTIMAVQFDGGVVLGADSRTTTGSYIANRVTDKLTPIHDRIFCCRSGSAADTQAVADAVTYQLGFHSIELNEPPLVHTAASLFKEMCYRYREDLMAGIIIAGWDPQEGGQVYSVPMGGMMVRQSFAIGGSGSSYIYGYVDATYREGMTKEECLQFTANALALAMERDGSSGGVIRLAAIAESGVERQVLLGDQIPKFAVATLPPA
It counts as cell-based.

In data set [3] the test system is cathepsins in NCI-H929 cells. Description: Cathepsins activity assay. The settings on record: 6 h treatment, Z-FR-amc. It counts as cell-based. An outline of the steps:
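Treated and mock-treated cells were washed in PBS and permeabilised on ice with 0.05% digitonin in Tris-HCl pH 7.5 buffer. Cytosol was removed by centrifugation (15 min, 20 000g, 4 °C), and pellets were lysed in Bis-Tris pH 5.5/0.5% CHAPS. Protein-normalised acidic extracts were added to 40 µM substrate in phosphate buffer pH 6.0 with EDTA and DTT. Amc fluorescence was read continuously for 30 min, with rates taken from progress-curve slopes.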

Data set [4] concerns the target proteasome active sites (β2, β5) in extracts of HEK-293T cells (Homo sapiens, UniProt P28074+Q99436). The experiment in a line: Competition assays in HEK-293T cell lysate with activity-based probes. It counts as biochemical. The settings on record: HEK-293 extracts.
Data set [5] concerns trypsin-like (Tr-L) sites of purified 26S proteasomes from rabbit muscles. Description: Inhibition of purified 26S proteasomes, trypsin-like sites. It counts as biochemical. The following applies: purified rabbit 26S proteasomes.
Data set [6] relates to RPMI-8226 cells. The experiment in a line: Viability of RPMI-8226 cells, Alamar Blue assay. It counts as cell-based. The following applies: for Toxicity to cells as a single agent: 4a 1 µM, 3 27 µM. In a few lines: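 RPMI-8226 myeloma cells grown in RPMI-1640 with 10% FBS, penicillin, streptomycin and plasmocin in a humidified 5% CO2 incubator. Cells were exposed to bortezomib or carfilzomib for 1 h, then to test compound (1 µM or 27 µM) or mock for 47 h. Viable cells were measured by Alamar Blue dye conversion. Mean ± SEM of three (bortezomib) or two to seven (carfilzomib) biological replicates.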
In general terms: The colour change of resazurin is a common sign of viable cells or microbes.

Data set [7] relates to RPMI-8226 cells. The following applies: cited from earlier work.
Data set [8] concerns the target T2, proteasome trypsin-like sites (Mus musculus, UniProt P70195).
T2 sequence (P70195 44-277): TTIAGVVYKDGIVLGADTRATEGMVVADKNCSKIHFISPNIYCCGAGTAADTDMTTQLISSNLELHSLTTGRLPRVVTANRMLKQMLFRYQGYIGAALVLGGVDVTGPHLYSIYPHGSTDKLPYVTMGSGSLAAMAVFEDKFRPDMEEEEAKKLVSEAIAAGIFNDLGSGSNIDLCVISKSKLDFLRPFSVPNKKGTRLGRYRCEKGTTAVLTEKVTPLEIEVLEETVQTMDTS
The experiment in a line: Inhibition of trypsin-like sites in mice. The following applies: manuscript in preparation. It counts as in vivo.

[9] abbreviates: read-out: IC50 Tr-L, NCI-H929, NCI-H929 cells, 6 h treatment.

Turning to `Cc1c(O)cccc1C(=O)N[C@H](C(=O)N[C@@H](CO)C(=O)N[C@H](/C=C/S(C)(=O)=O)Cc1ccc(CN)cc1)C(C)C` [compound 8], the “Difference in inhibition of trypsin-like activity (IC50) between NCI-H929 and RPMI-8226 cells” value in data set [1] (6 h treatment) is “greater than 10 fold”. Further, the IC50 in data set [1] (setting [9]) was 200 nM; in data set [1] (read-out: IC50 Tr-L, RPMI-8226, RPMI-8226 cells, 6 h treatment), 3200 nM; in data set [2] it was over 30 µM. Moreover, the “Inhibition of cathepsins in cells” value in data set [3] was “did not cause any inhibition of cathepsins”.
Regarding `CC1=CC(C)=[N+]2C1=C(CCCCc1cn([C@@H](Cc3ccccc3)C(=O)N[C@@H](CC(C)C)C(=O)N[C@@H](CC(C)C)C(=O)N[C@H](/C=C/S(C)(=O)=O)Cc3ccc(CN)cc3)nn1)c1c(C)cc(C)n1[B-]2(F)F` [compound 19, Bodipy-triazole-Phe-Leu-Leu-Phe(4-CH2NH2)VS TFA Salt], the “Inhibition/labeling of proteasome active sites in extracts” value (shortened to “Inhibition/labeling”) in data set [4] is “reacted with β2 and β5 subunits”.
Regarding `CC(C)C[C@H](NC(=O)[C@H](Cc1ccc(N)cc1)NC(=O)[C@H](Cc1ccccc1)N=[N+]=[N-])C(=O)N[C@H](/C=C/S(C)(=O)=O)Cc1ccc(CN)cc1` [compound 11], in data set [3], the “Inhibition of cathepsins in cells” value is given as “behaved similarly to 4a”.
With `CC(=O)N[C@@H](CCCNC(=N)N)C(=O)N[C@@H](CC(C)C)C(=O)N[C@@H](CCCNC(=N)N)C(=O)[C@@]1(C)CO1` [compound 2], the “IC50 (Chym-L)/IC50 (Tr-L)” value in data set [5] is over 375.
Same read-out and setting: the result for `CC(C)C[C@@H](/C=C/S(C)(=O)=O)NC(=O)[C@H](CC(C)C)NC(=O)[C@H](Cc1ccc(N)cc1)NC(=O)[C@H](Cc1ccccc1)N=[N+]=[N-]` [compound 16] reads under 0.00017.
Same read-out and setting: the result for `Cc1c(O)cccc1C(=O)N[C@H](C(=O)N[C@@H](CO)C(=O)N[C@H](/C=C/S(C)(=O)=O)Cc1ccc(N)cc1)C(C)C` [compound 9] reads “≪0.0067”.
Compound `O=C(CCCCCCC(=O)Nc1ccccc1)NO` [varinostat, reference compound] gave a Viability in data set [6] (1 µM, 48 h treatment, single agent) of 38.6 ± 0.5%.
For the compound `Cc1c(O)cccc1C(=O)N[C@H](C(=O)N[C@@H](CO)C(=O)N[C@@H](CCCNC(=N)N)C(=O)[C@@]1(C)CO1)C(C)C` [compound 3], in data set [7], the “Toxicity to myeloma cells as a single agent” value is given as “not toxic”. Besides, the “Treatment time to steady-state inhibition of trypsin-like activity” value in data set [1] (RPMI-8226 cells) is over 6 h. Also, the figures for the IC50 in data set [1] (setting [9]) and in data set [2] were 900 nM and over 30 µM, respectively. The “Toxicity to cells as a single agent” value in data set [6] is reported as “no effect on cells when used as a single agent”.
With `CC(C)C[C@H](NC(=O)[C@H](Cc1ccncc1)NC(=O)[C@H](Cc1ccccc1)N=[N+]=[N-])C(=O)N[C@H](/C=C/S(C)(=O)=O)Cc1ccc(CN)cc1` [compound 10], the “Inhibition of cathepsins in cells” value in data set [3] was “partly reduced cathepsin activity”.
As for `CC1=CC(C)=[N+]2C1=C(CCCCc1cn([C@@H](Cc3ccccc3)C(=O)N[C@@H](Cc3ccc(CN)cc3)C(=O)N[C@@H](CC(C)C)C(=O)N[C@H](/C=C/S(C)(=O)=O)Cc3ccc(CN)cc3)nn1)c1c(C)cc(C)n1[B-]2(F)F` [compound 20], the “Inhibition/labeling” value in data set [4] was “reduced the specificity”.
Regarding `CC(C)C[C@H](NC(=O)[C@H](Cc1ccccc1)N=[N+]=[N-])C(=O)N[C@@H](CC(C)C)C(=O)N[C@H](/C=C/S(C)(=O)=O)Cc1ccc(CN)cc1` [compound 4a, N3Phe-Leu-Leu-Phe(4-CH2NH2)VS TFA Salt], the “Treatment time to steady-state inhibition of trypsin-like activity” value in data set [1] (RPMI-8226 cells) is reported as 1 h. Besides, the “Toxicity to cells as a single agent” value in data set [6] is “not toxic; also recorded: no effect on cells when used as a single agent”. Besides, in data set [6] (bortezomib 1 h, then 47 h 4a (1 µM)), the Sensitization to bortezomib entry is listed as “sensitized them to bortezomib”. For the same compound, the “Inhibition of cathepsins in cells” value in data set [3] was “Partial inhibition of cathepsins”. Moreover, the “Inhibition of trypsin-like sites in mice” value in data set [8] is on record as “capable of inhibiting trypsin-like sites in mice”.
On to `CC(=O)N[C@@H](CC(C)C)C(=O)N[C@@H](CC(C)C)C(=O)N[C@@H](CCCNC(=N)N)C(=O)[C@@]1(C)CO1` [1a], for which, in data set [5], the “IC50 (Chym-L)/IC50 (Tr-L)” value is reported as over 30.
`CC(C)C[C@H](NC(=O)[C@H](Cc1ccc(CN)cc1)NC(=O)[C@H](Cc1ccccc1)N=[N+]=[N-])C(=O)N[C@H](/C=C/S(C)(=O)=O)Cc1ccc(CN)cc1` [compound 12]: in data set [4], the “Inhibition/labeling” value is given as “most potent inhibitor in extracts”. Also, the “Inhibition of cathepsins in cells” value in data set [3] was “slightly more potent inhibitor of cathepsins”.
